One may read the IC50 as the concentration at which inhibition is half-maximal.

Molecules are shown by their SMILES.

The results in this text go back to ChEMBL document CHEMBL4342456, “Preventing Morphine-Seeking Behavior through the Re-Engineering of Vincamine's Biological Activity” (J Med Chem, 2020).

Test [1] deals with Cannabinoid receptor 1 (Homo sapiens, UniProt P21554). Description: Antagonist activity at human Gi/o-coupled CNR1 expressed in CHOK1 cells assessed as inhibition in CP55940-induced beta-arrestin 2 recruitment incubated for 30 mins followed by CP55940 addition and measured after 90 or 180 mins by pathhunter beta-arrestin assay. Format: cell-based. Summed up: (§1)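 PathHunter beta-arrestin recruitment, antagonist mode, run at DiscoverX. Cells seeded and held at 37 °C, then preincubated with test sample for 30 min at 37 °C or room temperature (1% vehicle). Agonist then added at EC80 for 90 or 180 min. […] IC50 comes from concentration–response runs in the same format.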
Cannabinoid receptor 1, sequence (P21554 whole entry): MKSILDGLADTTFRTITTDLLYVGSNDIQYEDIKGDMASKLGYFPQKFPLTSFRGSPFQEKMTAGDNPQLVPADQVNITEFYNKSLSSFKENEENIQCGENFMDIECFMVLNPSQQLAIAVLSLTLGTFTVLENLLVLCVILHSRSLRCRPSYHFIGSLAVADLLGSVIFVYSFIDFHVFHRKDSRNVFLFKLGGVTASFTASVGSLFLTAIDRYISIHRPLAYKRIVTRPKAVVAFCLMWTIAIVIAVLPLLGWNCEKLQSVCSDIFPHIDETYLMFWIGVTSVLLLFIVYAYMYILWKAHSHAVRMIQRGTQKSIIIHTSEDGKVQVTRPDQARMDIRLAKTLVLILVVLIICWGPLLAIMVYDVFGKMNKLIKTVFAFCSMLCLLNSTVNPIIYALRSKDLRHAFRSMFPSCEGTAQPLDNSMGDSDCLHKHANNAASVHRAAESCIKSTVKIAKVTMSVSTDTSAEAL

The target of test [2] is Cannabinoid receptor 2 (Homo sapiens, UniProt P34972). Description: Antagonist activity at human Gi/o-coupled CNR2 expressed in CHOK1 cells assessed as inhibition in CP55940-induced beta-arrestin 2 recruitment incubated for 30 mins followed by CP55940 addition and measured after 90 or 180 mins by pathhunter beta-arrestin assay. Format: cell-based. The method, boiled down: as §1
Cannabinoid receptor 2, sequence (P34972 whole entry): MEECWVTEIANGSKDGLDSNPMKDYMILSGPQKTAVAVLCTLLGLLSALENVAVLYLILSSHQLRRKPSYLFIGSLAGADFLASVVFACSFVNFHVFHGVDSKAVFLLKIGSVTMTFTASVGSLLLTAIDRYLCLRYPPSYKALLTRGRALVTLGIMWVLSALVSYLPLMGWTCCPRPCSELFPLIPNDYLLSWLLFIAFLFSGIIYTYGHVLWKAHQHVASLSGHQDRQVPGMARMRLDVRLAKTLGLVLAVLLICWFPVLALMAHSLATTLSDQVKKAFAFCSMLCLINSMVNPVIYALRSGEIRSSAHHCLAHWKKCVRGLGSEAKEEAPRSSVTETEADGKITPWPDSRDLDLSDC

In test [3] the target is T1, Glucose-dependent insulinotropic receptor (Homo sapiens, UniProt Q8TDV5).
T1 sequence (Q8TDV5 whole entry): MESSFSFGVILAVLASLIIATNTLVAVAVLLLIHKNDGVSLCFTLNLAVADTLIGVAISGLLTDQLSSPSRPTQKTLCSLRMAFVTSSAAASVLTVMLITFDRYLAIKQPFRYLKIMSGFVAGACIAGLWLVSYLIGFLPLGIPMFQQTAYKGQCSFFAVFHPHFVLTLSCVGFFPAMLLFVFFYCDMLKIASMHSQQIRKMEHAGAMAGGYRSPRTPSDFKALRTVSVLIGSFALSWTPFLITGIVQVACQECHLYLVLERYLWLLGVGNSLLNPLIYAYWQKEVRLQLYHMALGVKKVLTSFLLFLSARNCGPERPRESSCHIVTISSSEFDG
Description: Antagonist activity at human GPR119 expressed in human HEK293 cells assessed as inhibition in agonist-induced beta-arrestin 2 recruitment incubated for 30 mins followed by agonist addition and measured after 90 or 180 mins by pathhunter beta-arrestin assay. Format: cell-based. Summed up:
as §1
(In general: Recruitment of arrestin is a read-out of receptor activation apart from second messengers.)

Test [4] has as its target T2, Neuropeptide S receptor (Homo sapiens, UniProt Q6W5P4).
T2 sequence (Q6W5P4 whole entry): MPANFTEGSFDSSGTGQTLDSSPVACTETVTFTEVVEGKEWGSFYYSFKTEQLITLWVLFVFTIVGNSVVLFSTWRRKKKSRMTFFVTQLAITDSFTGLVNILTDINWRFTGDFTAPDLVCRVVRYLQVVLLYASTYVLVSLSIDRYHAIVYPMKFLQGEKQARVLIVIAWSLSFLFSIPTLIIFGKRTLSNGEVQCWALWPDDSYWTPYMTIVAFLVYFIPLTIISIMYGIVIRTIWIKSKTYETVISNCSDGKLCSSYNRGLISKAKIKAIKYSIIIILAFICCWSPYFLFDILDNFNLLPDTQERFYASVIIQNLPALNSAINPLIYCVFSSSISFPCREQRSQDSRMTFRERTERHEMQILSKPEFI
Briefly: Antagonist activity at human Gq-coupled NPSR1b expressed in human U2OS cells assessed as inhibition in neuropeptide S-induced beta-arrestin 2 recruitment incubated for 30 mins followed by neuropeptide S addition and measured after 90 or 180 mins by pathhunter beta-arrestin assay. Format: cell-based. The method, boiled down: as §1

The target of test [5] is T3, Prolactin-releasing peptide receptor (Homo sapiens, UniProt P49683).
T3 sequence (P49683 whole entry): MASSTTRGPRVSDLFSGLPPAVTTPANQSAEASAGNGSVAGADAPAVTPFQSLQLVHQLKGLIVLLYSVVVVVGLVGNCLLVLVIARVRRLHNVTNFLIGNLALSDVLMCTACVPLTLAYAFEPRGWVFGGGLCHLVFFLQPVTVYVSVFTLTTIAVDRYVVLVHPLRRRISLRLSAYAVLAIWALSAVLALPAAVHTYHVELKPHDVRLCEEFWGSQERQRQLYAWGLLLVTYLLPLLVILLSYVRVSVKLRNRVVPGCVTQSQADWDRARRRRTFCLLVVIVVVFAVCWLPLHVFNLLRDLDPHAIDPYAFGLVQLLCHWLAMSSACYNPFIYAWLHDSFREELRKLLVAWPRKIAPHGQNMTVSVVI
Description: Antagonist activity at human Gq-coupled PRLHR expressed in CHOK1 cells assessed as inhibition in prolactin releasing peptide (1 to 31)-induced beta-arrestin 2 recruitment incubated for 30 mins followed by prolactin releasing peptide (1 to 31) addition and measured after 90 or 180 mins by pathhunter beta-arrestin assay. Format: cell-based. Summed up: as §1

Test [6] concerns the target Prostacyclin receptor (Homo sapiens, UniProt P43119). Description: Antagonist activity at human Gs-coupled PTGIR assessed as inhibition in beraprost-induced beta-arrestin 2 recruitment incubated for 30 mins followed by beraprost- addition and measured after 90 or 180 mins by pathhunter beta-arrestin assay. Summed up:
as §1

The target of test [7] is C-C chemokine receptor type 8 (Homo sapiens, UniProt P51685). Description: Antagonist activity at human CCR8 expressed in CHOK1 cells assessed as reduction in CCL1-induced beta-arrestin 2 recruitment incubated for 30 mins followed by CCL1 addition and measured after 90 or 180 mins by pathhunter beta-arrestin assay. Format: cell-based. Summed up:
as §1

Prostacyclin receptor, sequence (P43119 whole entry): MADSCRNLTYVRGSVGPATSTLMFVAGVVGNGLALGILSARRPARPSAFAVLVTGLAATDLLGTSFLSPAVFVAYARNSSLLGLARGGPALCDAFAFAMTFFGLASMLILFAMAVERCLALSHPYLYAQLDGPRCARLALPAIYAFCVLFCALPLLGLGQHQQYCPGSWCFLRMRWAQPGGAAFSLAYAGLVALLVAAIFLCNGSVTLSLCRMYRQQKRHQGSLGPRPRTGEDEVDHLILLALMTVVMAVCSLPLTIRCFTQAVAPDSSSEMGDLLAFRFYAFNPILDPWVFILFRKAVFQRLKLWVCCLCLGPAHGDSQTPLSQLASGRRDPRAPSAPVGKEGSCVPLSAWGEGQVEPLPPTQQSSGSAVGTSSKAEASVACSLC
C-C chemokine receptor type 8, sequence (P51685 whole entry): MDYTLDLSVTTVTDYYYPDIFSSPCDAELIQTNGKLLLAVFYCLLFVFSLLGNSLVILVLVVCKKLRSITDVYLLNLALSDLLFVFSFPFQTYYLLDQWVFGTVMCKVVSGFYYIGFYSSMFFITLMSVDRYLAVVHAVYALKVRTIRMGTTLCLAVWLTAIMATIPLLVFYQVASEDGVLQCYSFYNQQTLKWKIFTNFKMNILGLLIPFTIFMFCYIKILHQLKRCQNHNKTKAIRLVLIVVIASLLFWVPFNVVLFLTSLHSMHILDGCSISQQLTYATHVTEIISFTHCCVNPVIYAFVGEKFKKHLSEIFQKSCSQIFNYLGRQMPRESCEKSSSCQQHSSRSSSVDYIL

`CC[C@]12CCCN(C(=O)c3cccc(Br)c3)CCc3c(n(c4ccccc34)C(=O)C1)[C@@H]2OC`: the half-inhibitory concentration (IC50) in test [1] amounted to 4.95 µM; in test [2] it was 25.7 µM; in test [3] it was 4.62 µM; in test [4] it was 3.9 µM; in test [5], 13.8 µM; in test [6], 12.5 µM.

Take `CC[C@]12C=C(C(=O)OC)n3c(c(CCNC(=O)c4ccc(Br)cc4)c4ccccc43)[C@H]1N(C#N)CCC2`: the half-maximal inhibitory concentration (IC50) in test [4] was 5.77 µM; in test [5], 2.43 µM; in test [7] it was 5.2 µM.
